Measured values published in ChEMBL document CHEMBL1153546, “Pharmacokinetics of telbivudine in subjects with various degrees of renal impairment” (Antimicrob Agents Chemother, 2007).

How the values were obtained:
[1] = AUC (0 to t) in patient with end-stage renal disease at 200 mg, po disease as two single doses 2 hrs before dialysis separated by 1 week washout period; assay type: ADME, organism-based; details: human, plasma
Procedure, shortened: (§1)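 Single oral telbivudine dose. Heparinized blood was drawn predose and up to 48 h postdose, with extra paired dialyzer samples for predialysis dosing. Plasma was stored at –20°C and assayed by validated HPLC-MS/MS (LLOQ 10 ng/ml, range 10–5,000 ng/ml). Noncompartmental analysis: AUC0-t by linear trapezoidal rule to last measurable concentration; AUC0-∞ = AUC0-t + Ct/kel.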

[2] = AUC (0 to t) in patient with end-stage renal disease at 200 mg, po administered as two single doses within 2 hrs of after completion of dialysis separated by 1 week washout period; assay type: ADME, organism-based; details: human, plasma; procedure, shortened: as §1
[3] = system: Homo sapiens; experiment: AUC (0 to infinity) in human with normal renal function at 600 mg, po administered as single dose; assay type: ADME, organism-based, Plasma; set-up: dose 600 mg, route oral, time infinity; details: in vivo; procedure, shortened: as §1
[4] = AUC (0 to infinity) in patient with mild renal impairment at 600 mg, po administered as single dose; assay type: ADME, organism-based; set-up: dose 600 mg, route oral, time infinity; details: human, plasma; procedure, shortened: as §1
[5] = AUC (0 to infinity) in patient with moderate renal impairment at 400 mg, po administered as single dose; assay type: ADME, organism-based; set-up: dose 400 mg, time infinity, route oral; details: human, plasma; procedure, shortened: as §1
[6] = AUC (0 to infinity) in patient with severe renal impairment at 200 mg, po administered as single dose; assay type: ADME, organism-based; set-up: dose 200 mg, route oral, time infinity; details: human, plasma; procedure, shortened: as §1
[7] = AUC (0 to infinity) in patient with end-stage renal disease at 200 mg, po administered as two single doses 2 hrs before dialysis separated by 1 week washout period; assay type: ADME, organism-based; set-up: dose 200 mg, route oral, time infinity; details: human, plasma; procedure, shortened: as §1
[8] = AUC (0 to infinity) in patient with end-stage renal disease at 200 mg, po administered as two single doses within 2 hrs of after completion of dialysis separated by 1 week washout period; assay type: ADME, organism-based; set-up: dose 200 mg, time infinity, route oral; details: human, plasma; procedure, shortened: as §1
[9] = Tmax in human with normal renal function at 600 mg, po administered as single dose; assay type: ADME, organism-based; details: in vivo
Procedure, shortened: (§2)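 Single oral dose. Plasma was frozen at –20°C. Assay by validated HPLC-MS/MS (LLOQ 10 ng/ml, calibration 10–5,000 ng/ml, m/z 243.0→127.1). Tmax was read directly from the concentration-time data, with noncompartmental analysis.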

[10] = Tmax in patient with mild renal impairment at 600 mg, po administered as single dose; assay type: ADME, organism-based; details: human, in vivo; procedure, shortened: as §2
[11] = Tmax in patient with moderate renal impairment at 400 mg, po administered as single dose; assay type: ADME, organism-based; details: human, in vivo; procedure, shortened: as §2
[12] = Tmax in patient with severe renal impairment at 200 mg, po administered as single dose; assay type: ADME, organism-based; details: human, in vivo; procedure, shortened: as §2
[13] = Tmax in patient with end-stage renal disease at 200 mg, po administered as two single doses 2 hrs before dialysis separated by 1 week washout period; assay type: ADME, organism-based; details: human, in vivo
Procedure, shortened: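 ESRD subjects dosed orally before dialysis, with a 3.5–4 h hemodialysis session starting 2 h post-dose. Blood was drawn predose and at 0.5, 0.75, 1, 2, 3.75–4, 5.5–6, 8, 12, 16, 20, 24, 28, 32, 36 and 48 h. Paired pre/postdialyzer samples were taken at the dialysis time points. Plasma telbivudine by HPLC-MS/MS. Tmax taken directly from the observed data.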

[14] = Tmax in patient with end-stage renal disease at 200 mg, po administered as two single doses within 2 hrs of after completion of dialysis separated by 1 week washout period; assay type: ADME, organism-based; details: human, in vivo; procedure, shortened: as §2
[15] = Elimination half life in human with normal renal function at 600 mg, po administered as single dose; assay type: ADME, organism-based; details: in vivo, read-out: beta t1/2 (converted)
Procedure, shortened: (§3)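 Half-lives came from noncompartmental analysis of plasma LC-MS/MS concentrations over 48 h after a single oral dose. Terminal and initial-decline t1/2 were calculated as 0.693/k, with each rate constant derived by stripping and linear regression.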

[16] = Elimination half life in patient with mild renal impairment at 600 mg, po administered as single dose; assay type: ADME, organism-based; details: human, in vivo, read-out: beta t1/2 (converted); procedure, shortened: as §3
[17] = Elimination half life in patient with moderate renal impairment at 400 mg, po administered as single dose; assay type: ADME, organism-based; details: human, in vivo, read-out: beta t1/2 (converted); procedure, shortened: as §3
[18] = Elimination half life in patient with severe renal impairment at 200 mg, po administered as single dose; assay type: ADME, organism-based; details: human, in vivo, read-out: beta t1/2 (converted); procedure, shortened: as §3
[19] = Elimination half life in patient with end-stage renal disease at 200 mg, po administered as two single doses 2 hrs before dialysis separated by 1 week washout period; assay type: ADME, organism-based; details: human, in vivo, read-out: beta t1/2 (converted); procedure, shortened: as §3
[20] = Elimination half life in patient with end-stage renal disease at 200 mg, po administered as two single doses within 2 hrs of after completion of dialysis separated by 1 week washout period; assay type: ADME, organism-based; details: human, in vivo, read-out: beta t1/2 (converted); procedure, shortened: as §3
[21] = Initial decline half life in human with normal renal function at 600 mg, po administered as single dose; assay type: ADME, organism-based; details: in vivo, read-out: alphat1/2 (converted); procedure, shortened: as §3
[22] = Initial decline half life in patient with mild renal impairment at 600 mg, po administered as single dose; assay type: ADME, organism-based; details: human, in vivo, read-out: alphat1/2 (converted); procedure, shortened: as §3
[23] = Initial decline half life in patient with moderate renal impairment at 400 mg, po administered as single dose; assay type: ADME, organism-based; details: human, in vivo, read-out: alphat1/2 (converted); procedure, shortened: as §3
[24] = Initial decline half life in patient with severe renal impairment at 200 mg, po administered as single dose; assay type: ADME, organism-based; details: human, in vivo, read-out: alphat1/2 (converted); procedure, shortened: as §3
[25] = Initial decline half life in patient with end-stage renal disease at 200 mg, po administered as two single doses within 2 hrs of after completion of dialysis separated by 1 week washout period; assay type: ADME, organism-based; details: human, in vivo, read-out: alphat1/2 (converted); procedure, shortened: as §3
[26] = Cmax in patient with mild renal impairment at 600 mg, po administered as single dose; assay type: ADME, organism-based; set-up: dose 600 mg, route oral; details: human, in vivo
Procedure, shortened: (§4)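 Plasma telbivudine after one oral dose, sampled predose through 48 h and quantified by validated LC-MS/MS (LLOQ 10 ng/ml, transition 243.0→127.1 m/z). Cmax was read directly from the observed concentration-time data.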

[27] = Cmax in patient with moderate renal impairment at 400 mg, po administered as single dose; assay type: ADME, organism-based; set-up: dose 400 mg, route oral; details: human, in vivo; procedure, shortened: as §4
[28] = Cmax in patient with severe renal impairment at 200 mg, po administered as single dose; assay type: ADME, organism-based; set-up: dose 200 mg, route oral; details: human, in vivo; procedure, shortened: as §4

SMILES: Cc1cn([C@@H]2C[C@@H](O)[C@H](CO)O2)c(=O)[nH]c1=O [TELBIVUDINE]
- AUC(0-t) [1]: 26500 ng·h/mL
- AUC(0-t) [2]: 41800 ng·h/mL
- AUC [3]: 28500 ng·h/mL
- AUC(0-inf) [4]: 32500 ng·h/mL
- AUC(0-inf) [5]: 36000 ng·h/mL
- AUC(0-inf) [6]: 32500 ng·h/mL
- AUC(0-inf) [7]: 43400 ng·h/mL
- AUC(0-inf) [8]: 67400 ng·h/mL
- Tmax [9]: 4 h
- Tmax [10]: 4 h
- Tmax [11]: 4 h
- Tmax [12]: 4 h
- Tmax [13]: 8 h
- Tmax [14]: 3.5 h
- half-life [15]: 20.5 h
- half-life [16]: 26.7 h
- half-life [17]: 31.2 h
- half-life [18]: 32.9 h
- half-life [19]: 35.2 h
- half-life [20]: 37.9 h
- half-life [21]: 2.32 h
- half-life [22]: 3.42 h
- half-life [23]: 3.82 h
- half-life [24]: 4.5 h
- half-life [25]: 4.87 h
- Cmax [26]: 3200 ng/mL
- Cmax [27]: 2800 ng/mL
- Cmax [28]: 1600 ng/mL
